Reference: ChEMBL document CHEMBL2390936, “Phosphonic analogues of glutamic acid as irreversible inhibitors of Staphylococcus aureus endoproteinase GluC: an efficient synthesis and inhibition of the human IgG degradation” (Bioorg Med Chem Lett, 2013)
The source made the active and inactive calls. The calls are words filed in the database; no cut-off is given here.

Experiments:
[1] = target: Glutamyl endopeptidase (Staphylococcus aureus) (UniProt P0C1U8); test: Inhibition of Staphylococcus aureus endoproteinase GluC using Ac-Phe-Leu-Glu-ACC as substrate at 200 uM after 30 mins
In short: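 V8 protease (75 nM) in 0.1 M Tris–HCl, 0.05% Tween 20, pH 7.8, 37 °C, with fluorogenic Ac-Phe-Leu-Glu-ACC (Ex 355/Em 460 nm). Enzyme added last to substrate plus inhibitor. Percentage inhibition recorded after 30 min of kinetic measurement at 200 µM inhibitor.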

[2] = target: Glutamyl endopeptidase (Staphylococcus aureus, UniProt P0C1U8); test: Inhibition of Staphylococcus aureus endoproteinase GluC using Ac-Phe-Leu-Glu-ACC as substrate after 30 mins
In short: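 V8 protease (75 nM, commercial) in 0.1 M Tris–HCl, 0.05% Tween 20, pH 7.8, 37 °C. Fluorogenic substrate Ac-Phe-Leu-Glu-ACC (Ex 355/Em 460 nm). Enzyme added to substrate plus inhibitor, with [E]0 below [I]0. Observed inhibition rate constants taken from progress curves, giving k2/Ki and Ki.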

[3] = target: T1, Serine protease SplB (Staphylococcus aureus) (UniProt Q53781); test: Inhibition of Staphylococcus aureus SplB protease using Ac-Trp-Glu-Leu-Gln-ACC as substrate at 200 uM after 30 mins
T1 sequence (whole entry): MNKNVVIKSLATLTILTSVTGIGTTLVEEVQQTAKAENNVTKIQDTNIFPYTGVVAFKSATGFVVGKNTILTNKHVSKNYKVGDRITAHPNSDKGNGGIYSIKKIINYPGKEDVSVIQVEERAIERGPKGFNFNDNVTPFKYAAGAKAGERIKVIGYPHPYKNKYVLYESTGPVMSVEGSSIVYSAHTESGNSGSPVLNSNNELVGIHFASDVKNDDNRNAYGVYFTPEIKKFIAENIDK
In short: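 SplB protease (100 nM, recombinant, expressed and purified in-house) in 0.1 M Tris–HCl, 0.01% Triton X-100, pH 7.6, 37 °C. Fluorogenic substrate Ac-Trp-Glu-Leu-Gln-ACC (Ex 355/Em 460 nm). Enzyme added last to substrate plus inhibitor. Percentage inhibition read after 30 min of kinetic measurement with inhibitor at 200 µM.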

[4] = system: Staphylococcus aureus; test: Antibacterial activity against Staphylococcus aureus ATCC […] after 4 to 24 hrs; assay type: functional, organism-based
[5] = target: Glutamyl endopeptidase (Staphylococcus aureus) (UniProt P0C1U8); test: Inhibition of Staphylococcus aureus endoproteinase GluC-mediated human IgG degradation at 100 uM preincubated 1 hr prior to human IgG degradation addition measured after 24 hrs
In short: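 V8 protease (final 1 µM) pre-incubated 1 h at 37 °C with inhibitor (final 100 µM). Human IgG (final 160 µg/ml) then added and incubated 24 h at 37 °C. DMSO-only control. Fragments separated by gel and visualised by silver staining.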

Glutamyl endopeptidase, sequence (P0C1U8 whole entry): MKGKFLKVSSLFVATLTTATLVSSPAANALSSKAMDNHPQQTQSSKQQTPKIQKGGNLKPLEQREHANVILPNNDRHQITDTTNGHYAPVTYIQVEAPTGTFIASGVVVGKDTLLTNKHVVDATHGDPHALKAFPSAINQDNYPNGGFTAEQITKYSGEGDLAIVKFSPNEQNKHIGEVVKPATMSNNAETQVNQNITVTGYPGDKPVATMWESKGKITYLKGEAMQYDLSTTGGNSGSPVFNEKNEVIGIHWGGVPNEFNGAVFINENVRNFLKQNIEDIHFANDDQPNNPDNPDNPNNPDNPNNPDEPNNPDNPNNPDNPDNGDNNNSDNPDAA
Glutamyl endopeptidase (Staphylococcus aureus), sequence (P0C1U8 whole entry, the tested form may be a part): as the sequence (P0C1U8 whole entry) above

CC(C)C[C@H](NC(=O)[C@H](CCC(=O)O)NC(=O)OC(C)(C)C)C(=O)NC(CCC(N)=O)P(=O)(Oc1ccccc1)Oc1ccccc1 (mixture of isomers)
inhibition [1]: 0%

CC(C)[C@H](NC(=O)[C@H](CCC(=O)O)NC(=O)OC(C)(C)C)C(=O)NC(CCC(=O)O)P(=O)(Oc1ccccc1)Oc1ccccc1 (mixture of isomers)
Ki [2]: 9.95 µM
inhibition [3]: 0%

CC(C)[C@H](NC(=O)[C@H](Cc1ccccc1)NC(=O)OC(C)(C)C)C(=O)NC(CCC(=O)O)P(=O)(Oc1ccccc1)Oc1ccccc1 (mixture of isomers)
Ki [2]: 8.15 µM
inhibition [3]: 0%

CC(C)C[C@H](NC(=O)[C@H](CCC(=O)O)NC(=O)OC(C)(C)C)C(=O)NC(CCC(=O)O)P(=O)(Oc1ccccc1)Oc1ccccc1 (mixture of isomers)
Ki [2]: 9.5 µM
inhibition [3]: 0%

C[C@H](NC(=O)[C@H](CC(=O)O)NC(=O)OC(C)(C)C)C(=O)NC(CCC(=O)O)P(=O)(Oc1ccccc1)Oc1ccccc1 (mixture of isomers)
inhibition [1]: 26%
inhibition [3]: 0%

GENTAMICIN
MIC [4]: 2 µg/mL

CC(=O)NC(CCC(=O)O)P(=O)(Oc1ccccc1)Oc1ccccc1 (racemic)
Ki [2]: 11.1 µM
inhibition [3]: 0%

CC(C)C[C@H](NC(=O)OC(C)(C)C)C(=O)NC(CCC(=O)O)P(=O)(Oc1ccccc1)Oc1ccccc1 (mixture of isomers)
Ki [2]: 7.8 µM
inhibition [3]: 0%

C[C@H](NC(=O)[C@H](Cc1ccccc1)NC(=O)OC(C)(C)C)C(=O)NC(CCC(=O)O)P(=O)(Oc1ccccc1)Oc1ccccc1 (mixture of isomers)
Ki [2]: 9.4 µM
inhibition [3]: 0%

O=C(O)CCC(NC(=O)OCc1ccccc1)P(=O)(Oc1ccccc1)Oc1ccccc1 (racemic)
Ki [2]: 8.1 µM
inhibition [3]: 0%

C[C@H](NC(=O)OC(C)(C)C)C(=O)NC(CCC(=O)O)P(=O)(Oc1ccccc1)Oc1ccccc1 (mixture of isomers)
inhibition [1]: 39%
inhibition [3]: 0%

CC(C)[C@H](NC(=O)OC(C)(C)C)C(=O)NC(CCC(=O)O)P(=O)(Oc1ccccc1)Oc1ccccc1 (mixture of isomers)
Ki [2]: 23.3 µM
inhibition [3]: 0%

CC(C)[C@H](NC(=O)[C@H](CC(=O)O)NC(=O)OC(C)(C)C)C(=O)NC(CCC(=O)O)P(=O)(Oc1ccccc1)Oc1ccccc1 (mixture of isomers)
inhibition [1]: 50%
inhibition [3]: 0%

CC(C)C[C@H](NC(=O)[C@H](CC(=O)O)NC(=O)OC(C)(C)C)C(=O)NC(CCC(=O)O)P(=O)(Oc1ccccc1)Oc1ccccc1 (mixture of isomers)
inhibition [1]: 41%
inhibition [3]: 0%

C[C@H](NC(=O)[C@H](CCC(=O)O)NC(=O)OC(C)(C)C)C(=O)NC(CCC(=O)O)P(=O)(Oc1ccccc1)Oc1ccccc1 (mixture of isomers)
Ki [2]: 12.9 µM
inhibition [3]: 0%

CC(C)C[C@H](NC(=O)[C@H](Cc1ccccc1)NC(=O)OC(C)(C)C)C(=O)NC(CCC(=O)O)P(=O)(Oc1ccccc1)Oc1ccccc1 (mixture of isomers)
Ki [2]: 6.2 µM
inhibition [3]: 0%
inhibition [4]: inactive
inhibition [5]: Active
